Values joined by “and” are separate entries in the source; they are usually repeats but may differ in a detail not shown here. Equal entries are not always repeated.
Tested on: U2OS
Test: Multiplex assay against U2OS
Format: toxicity, cell-based
Conditions: human
Summary of the method: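 At seeding, live cells were stained with Hoechst33342, BioTracker Green Microtubule Cytoskeleton Dye, MitoTracker Red and Annexin V Alexa Fluor 680. After compound addition they were imaged on a CQ1 microscope at 37°C and 5% CO2, and CellPathfinder machine-learning gating sorted them into Hoechst high-intensity objects or normal cells, with normal cells further split into healthy, pyknosed or fragmented nuclei and pyknosed cells into mitotic or apoptotic. Tubulin, mitochondrial-mass and membrane-permeability phenotypes are given as per cents of cells with healthy nuclei.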

[1] = 12 h, 1 µM, compound concentration 1 uM, replicate 1
[2] = 12 h, 1 µM, compound concentration 1 uM, replicate 2
[3] = 12 h, 10 µM, compound concentration 10 uM, replicate 1
[4] = 12 h, 10 µM, compound concentration 10 uM, replicate 2
[5] = 24 h, 1 µM, compound concentration 1 uM, replicate 1
[6] = 24 h, 1 µM, compound concentration 1 uM, replicate 2
[7] = 24 h, 10 µM, compound concentration 10 uM, replicate 1
[8] = 24 h, 10 µM, compound concentration 10 uM, replicate 2

CC[C@@]1(O)C(=O)OCc2c1cc1n(c2=O)Cc2cc3ccccc3nc2-1 [CAMPTOTHECIN]
Population Healthy Nuclei (%) [1]: 34% and 42% and 78% | Population Membrane Permeable-Phenotype (%) [1]: 11% and 13% and 14% | Population Mitochondria Different-Phenotype (%) [1]: 25% and 31% and 35% | Population Normal (%) [1]: 48% and 90% | Population Pyknosed Nuclei (%) [1]: 13% and 7% | Population Tubulin-Different-Phenotype (%) [1]: 20% and 33% | Population Apoptotic (%) [2]: 22% and 36% and 16% | Population Fragmented Nuclei (%) [2]: 62% and 59% and 26% | Population Healthy Nuclei (%) [2]: 25% and 24% and 65% | Population Hoechst High Intensity Objects (%) [2]: 62% and 50% and 28% | Population Membrane Permeable-Phenotype (%) [2]: 10% and 9% | Population Mitochondria Different-Phenotype (%) [2]: 45% and 38% and 22% | Population Mitotic Cells (%) [2]: 77% and 64% and 83% | Population Normal (%) [2]: 37% and 49% and 71% | Population Pyknosed Nuclei (%) [2]: 12% and 15% | Population Apoptotic (%) [3]: 47% | Population Fragmented Nuclei (%) [3]: 13% | Population Healthy Nuclei (%) [3]: 74% | Population Hoechst High Intensity Objects (%) [3]: 6% | Population Membrane Permeable-Phenotype (%) [3]: 16% | Population Mitochondria Different-Phenotype (%) [3]: 24% | Population Mitotic Cells (%) [3]: 52% | Population Normal (%) [3]: 93% | Population Pyknosed Nuclei (%) [3]: 11% | Population Tubulin-Different-Phenotype (%) [3]: 31% | Total Cell Count [3]: 161 | Population Apoptotic (%) [4]: 18% | Population Fragmented Nuclei (%) [4]: 20% | Population Healthy Nuclei (%) [4]: 68% | Population Hoechst High Intensity Objects (%) [4]: 19% | Population Membrane Permeable-Phenotype (%) [4]: 13% | Population Mitochondria Different-Phenotype (%) [4]: 32% | Population Mitotic Cells (%) [4]: 81% | Population Normal (%) [4]: 80% | Population Pyknosed Nuclei (%) [4]: 10% | Population Tubulin-Different-Phenotype (%) [4]: 38% | Total Cell Count [4]: 131 | Population Apoptotic (%) [5]: 63% and 75% and 77% | Population Healthy Nuclei (%) [5]: 26% and 28% and 72% | Population Membrane Permeable-Phenotype (%) [5]: 36% and 32% and 15% | Population Mitochondria Different-Phenotype (%) [5]: 58% and 57% and 35% | Population Mitotic Cells (%) [5]: 36% and 24% and 22% | Population Normal (%) [5]: 43% and 46% and 91% | Population Pyknosed Nuclei (%) [5]: 15% and 18% | Population Tubulin-Different-Phenotype (%) [5]: 38% and 42% and 40% | Population Apoptotic (%) [6]: 54% and 62% and 80% | Population Fragmented Nuclei (%) [6]: 63% and 22% | Population Hoechst High Intensity Objects (%) [6]: 59% and 27% | Population Mitochondria Different-Phenotype (%) [6]: 54% and 50% and 33% | Population Mitotic Cells (%) [6]: 45% and 37% and 20% | Population Normal (%) [6]: 40% and 72% | Population Pyknosed Nuclei (%) [6]: 21% and 11% | Population Apoptotic (%) [7]: 80% | Population Fragmented Nuclei (%) [7]: 21% | Population Healthy Nuclei (%) [7]: 65% | Population Hoechst High Intensity Objects (%) [7]: 5% | Population Membrane Permeable-Phenotype (%) [7]: 14% | Population Mitochondria Different-Phenotype (%) [7]: 41% | Population Mitotic Cells (%) [7]: 20% | Population Normal (%) [7]: 94% | Population Pyknosed Nuclei (%) [7]: 13% | Population Tubulin-Different-Phenotype (%) [7]: 37% | Total Cell Count [7]: 157 | Population Apoptotic (%) [8]: 90% | Population Fragmented Nuclei (%) [8]: 25% | Population Healthy Nuclei (%) [8]: 64% | Population Hoechst High Intensity Objects (%) [8]: 10% | Population Membrane Permeable-Phenotype (%) [8]: 17% | Population Mitochondria Different-Phenotype (%) [8]: 35% | Population Mitotic Cells (%) [8]: 9% | Population Normal (%) [8]: 89% | Population Pyknosed Nuclei (%) [8]: 11% | Population Tubulin-Different-Phenotype (%) [8]: 42% | Total Cell Count [8]: 112
